Data on twelve compounds can be found in ChEMBL document CHEMBL6109171, “Design, Synthesis, and Evaluation of a New Fluorescent Ligand for the M2 Muscarinic Acetylcholine Receptor” (ACS Med Chem Lett, 2025).

Data set [1] is described as follows: Selectivity ratio of Ki for binding affinity to M1 receptor (unknown origin) to Ki for displacement of [3H]-Pirenzepine from human muscarinic M2 receptor.
Data set [2] can be described thus: Selectivity ratio of Ki for binding affinity to M3 receptor (unknown origin) to Ki for displacement of [3H]-Pirenzepine from human muscarinic M2 receptor. A general note: Displacement assays read how much labelled ligand stays bound in the presence of the test substance.
Data set [3] can be described thus: Selectivity ratio of Ki for binding affinity to M4 receptor (unknown origin) to Ki for displacement of [3H]-Pirenzepine from human muscarinic M2 receptor.
The nature of data set [4]: Selectivity ratio of Ki for binding affinity to M5 receptor (unknown origin) to Ki for displacement of [3H]-Pirenzepine from human muscarinic M2 receptor.
In data set [5] the target is T1, Muscarinic acetylcholine receptor M2 (Homo sapiens, UniProt P08172).
T1 sequence (P08172 whole entry): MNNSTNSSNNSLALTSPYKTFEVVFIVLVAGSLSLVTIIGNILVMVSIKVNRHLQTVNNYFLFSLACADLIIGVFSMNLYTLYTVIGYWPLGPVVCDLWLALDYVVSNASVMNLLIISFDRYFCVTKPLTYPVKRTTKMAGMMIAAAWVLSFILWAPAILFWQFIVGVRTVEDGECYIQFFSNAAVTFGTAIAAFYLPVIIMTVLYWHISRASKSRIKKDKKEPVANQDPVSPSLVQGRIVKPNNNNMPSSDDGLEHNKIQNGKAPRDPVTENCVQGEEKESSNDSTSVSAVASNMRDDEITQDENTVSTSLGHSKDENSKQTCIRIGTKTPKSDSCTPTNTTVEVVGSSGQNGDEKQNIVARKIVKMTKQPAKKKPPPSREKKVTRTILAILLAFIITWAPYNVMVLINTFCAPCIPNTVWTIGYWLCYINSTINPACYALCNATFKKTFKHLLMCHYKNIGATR
The data set is described as follows: Displacement of [3H]-NMS from human muscarinic M2 receptor expressed in CHO cells. The data set is classed as cell-based. An outline of the steps:
(§1)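 Membranes from CHO cells transfected with human M1–M5 receptors; competition binding against the orthosteric antagonist [3H]-N-methylscopolamine. Ki values were taken from the competition curves. Ratios divide the Ki at M1, M3, M4 or M5 by the Ki at M2 from the same assay.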

Data set [6] deals with Muscarinic acetylcholine receptors; M1 & M2 (Homo sapiens) (UniProt P11229+P08172). The data set is described as follows: Selectivity ratio of Ki for displacement of [3H]-NMS from human muscarinic M1 receptor to Ki for displacement of [3H]-NMS from human muscarinic M2 receptor. The data set is classed as protein assay. Summed up:
as §1

Data set [7] deals with Muscarinic acetylcholine receptors; M2 & M3 (Homo sapiens) (UniProt P20309+P08172). Put plainly: Selectivity ratio of Ki for displacement of [3H]-NMS from human muscarinic M3 receptor to Ki for displacement of [3H]-NMS from human muscarinic M2 receptor. The data set is classed as protein assay. An outline of the steps:
as §1

Data set [8] has as its target Muscarinic acetylcholine receptor M2 and M4 (Homo sapiens) (UniProt P08173+P08172). The data set is described as follows: Selectivity ratio of Ki for displacement of [3H]-NMS from human muscarinic M4 receptor to Ki for displacement of [3H]-NMS from human muscarinic M2 receptor. Type of data set: protein assay. An outline of the steps: as §1
For data set [9], the target named is Muscarinic acetylcholine receptor M2 and M5 (Homo sapiens) (UniProt P08172+P08912). The data set is described as follows: Selectivity ratio of Ki for displacement of [3H]-NMS from human muscarinic M5 receptor to Ki for displacement of [3H]-NMS from human muscarinic M2 receptor. The data set is classed as protein assay. An outline of the steps: as §1
Muscarinic acetylcholine receptor M2 and M5 (Homo sapiens), sequence (P08912 whole entry, looked up, one chain of several): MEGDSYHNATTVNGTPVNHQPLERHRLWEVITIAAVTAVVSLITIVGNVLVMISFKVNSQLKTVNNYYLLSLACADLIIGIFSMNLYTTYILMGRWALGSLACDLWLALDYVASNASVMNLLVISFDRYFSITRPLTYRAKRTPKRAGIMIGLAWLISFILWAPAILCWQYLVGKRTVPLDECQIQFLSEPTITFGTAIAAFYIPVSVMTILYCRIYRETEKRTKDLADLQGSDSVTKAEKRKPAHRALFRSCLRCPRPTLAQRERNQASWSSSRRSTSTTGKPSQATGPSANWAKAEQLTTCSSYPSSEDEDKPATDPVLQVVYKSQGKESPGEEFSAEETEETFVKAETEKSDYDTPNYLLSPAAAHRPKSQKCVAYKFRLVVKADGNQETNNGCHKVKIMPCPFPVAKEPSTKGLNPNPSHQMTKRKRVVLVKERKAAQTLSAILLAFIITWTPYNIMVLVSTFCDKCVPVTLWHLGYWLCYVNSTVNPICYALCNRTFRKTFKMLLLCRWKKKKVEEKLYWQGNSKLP
Data set [10] concerns the target T2, Muscarinic acetylcholine receptor M2 (Homo sapiens) (UniProt P08172).
T2 sequence (whole entry): T1 sequence (P08172 whole entry)
Conditions: HEK293T, filed as antagonist.

Data set [11] in a line: Photostability of compound in PBS buffer at 4 W/450 nm measured after 10 mins. The data set is classed as physicochemical. An outline of the steps: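 Probe in PBS (pH 7) under continuous light (4 W, 450 nm); fluorescence intensity was followed over irradiation time up to 10 min.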
Data set [12] addresses T2, Muscarinic acetylcholine receptor M2 (Homo sapiens). The data set is described as follows: Binding affinity to N-terminal human M2 receptor expressed in HEK293T cell pretreated for 5 mins in presence of atropine by BRET assay. Type of data set: cell-based. To be noted: filed as antagonist, dose <= 1000.0 nM. In general terms: In BRET a luciferase serves as donor, and the signal depends on an acceptor being close.

For data set [13] the target is unchanged. Put plainly: Binding affinity to human M2 receptor expressed in HEK293T cells by confocal microscopic analysis. The data set is classed as cell-based.
For data set [14] the target is unchanged. Put plainly: Binding affinity to human M2 receptor expressed in HEK293T cells measured for 3 min by confocal microscopic analysis. The data set is classed as cell-based. Conditions: filed as antagonist.
The target is the same in data set [15]. Put plainly: Binding affinity to human M2 receptor expressed in HEK293T cells by two-photon microscopic analysis. The data set is classed as cell-based. Conditions: filed as antagonist.
The target is the same in data set [16]. Put plainly: Binding affinity to human M2 receptor expressed in HEK293T cell membrane cells by STED microscopic analysis. Type of data set: cell membranes. Conditions: filed as antagonist.

Active and inactive are the calls of the source. The calls are words filed in the database; no cut-off is given here.

In general, Ki refers to a measure of affinity in units of concentration, obtained from inhibition or displacement. Low readings indicate tighter binding, high ones weaker binding.

For `CCN(CC)CC1CCCCN1CC(=O)N1c2ccccc2C(=O)Nc2cccnc21` (stereo not given), the Ratio Ki in data set [1] amounted to 7; in [2], 16; in data set [3], 4; in data set [4], 44.

`Cc1cc(/C=C/c2cc3c4c(c2)CCCN4CCC3)cc(C)[n+]1CCN1CCN(CCCCC2CCN(CC(=O)N3c4ccccc4NC(=O)c4ccccc43)CC2)CC1` registered a Ki in data set [5] of 1 nM. For the same compound, the Ratio Ki worked out at 5 in [6], 66 in data set [7], 2.8 in data set [8] and 132 in [9].

In data set [5], `O=C(CCCCCNC(=O)COc1ccc(/C=C/C2=[N+]3C(=Cc4ccc(-c5cccs5)n4[B-]3(F)F)C=C2)cc1)NCCNC(=O)CCc1cn(CCCCC2CCN(CC(=O)N3c4ccccc4NC(=O)c4ccccc43)CC2)cn1` yielded a Ki of 0.7 nM. Besides, the Ratio Ki in [6] is 1.4; in data set [7], 53.7; in data set [8], 0.6; in [9], 14.5.

Take `Cc1cc(/C=C/C=C/c2ccc(N(C)C)cc2)cc(C)[n+]1CCN1CCN(CCCCC2CCN(CC(=O)N3c4ccccc4NC(=O)c4ccccc43)CC2)CC1`: in data set [5], the inhibition constant (Ki) came to 3.2 nM. The Ratio Ki stood at 4 in data set [6], 50.1 in data set [7], 3.2 in data set [8] and 126 in [9].

With `CN(C)c1ccc2c(-c3ccc(C(=O)NCCNC(=O)CCc4cn(CCCCC5CCN(CC(=O)N6c7ccccc7NC(=O)c7ccccc76)CC5)cn4)cc3C(=O)[O-])c3ccc(=[N+](C)C)cc-3oc2c1`, the affinity in [5] corresponds to a Ki of 1.7 nM. The Ratio Ki in data set [6] stood at 3.4; in data set [7], 72.4; in [8], 2; in data set [9], 155.

Regarding `Nc1ccccc1C(=O)N1CCC(N2CCC(Cc3ccc(S(=O)(=O)c4cccc(Cl)c4)cc3)CC2)CC1`, in [10], the Ka is 8.06 10^3/s/M.

With `Cc1cc(/C=C/c2cc3c4c(c2)CCCN4CCC3)cc(C)[n+]1CCNC(=O)CCc1cn(CCCCC2CCN(CC(=O)N3c4ccccc4NC(=O)c4ccccc43)CC2)cn1`, the inhibition constant (Ki) in [5] was found to be 1.3 nM. Also, the Ratio Ki in [6] is 5.2; in [7], 51.3; in [8] it was 1.9; in data set [9], 30.1.

In data set [5], `Cc1cc(/C=C/C=C/c2ccc(N(C)C)cc2)cc(C)[n+]1CCNC(=O)CCc1cn(CCCCC2CCN(CC(=O)N3c4ccccc4NC(=O)c4ccccc43)CC2)cn1` came in with a Ki of 0.9 nM. Further, the Ratio Ki came to 5.4 in [6], 93.3 in data set [7], 4.7 in data set [8] and 77.6 in data set [9].

As to `CC1(C)C(/C=C/C=C/C=C2/N(CCCCCC(=O)NCCNC(=O)CCc3cn(CCCCC4CCN(CC(=O)N5c6ccccc6NC(=O)c6ccccc65)CC4)cn3)c3cccc(S(=O)(=O)O)c3C2(C)C)=[N+](CCCCS(=O)(=O)[O-])c2ccccc21`, in data set [5], affinity was put at a Ki of 0.8 nM. For the same compound, the Ratio Ki in data set [6] was 6.3; in data set [7] it was 200; in [8], 39.8; in [9] it was 200.

With `CN(C)c1ccc2c(-c3ccc(C(=O)NCCN4CCN(CCCCC5CCN(CC(=O)N6c7ccccc7NC(=O)c7ccccc76)CC5)CC4)cc3C(=O)[O-])c3ccc(=[N+](C)C)cc-3oc2c1`, the affinity in [5], expressed as Ki, was 0.2 nM. Also, the Ratio Ki in data set [6] came out at 10.7; in [7] it was 339; in data set [8], 4.1; in [9], 741.

In the case of `CCCC(C)(C)C(=O)N(CC)CCCC1CCN(CC(=O)N2c3ccc(Cl)cc3C(=O)Nc3cccnc32)CC1`, the Ratio Ki in data set [1] was found to be 355; in data set [2], 26; in data set [3] it was 6; in data set [4], 48.

As to `O=C(CCOCCOCCNC(=O)c1ccc(-c2c3cc(F)c(=O)cc-3oc3cc(O)c(F)cc23)c(C(=O)O)c1)NCCOCCOCCNc1ccccc1C(=O)N1CCC(N2CCC(Cc3ccc(S(=O)(=O)c4cccc(Cl)c4)cc3)CC2)CC1`, the Stability result in data set [11] is “Stable”. The Activity entry in [12] was “Dose-dependent-effect”. Also, the result in data set [13] was inactive. The result in data set [14], in data set [15] and in data set [16] was Active.
